Blank lines part the entries; values can stand above or below the molecule they belong to.
Legend:
Format in all cases: functional
[1] = tested on: SNB-19; assay: Anticancer activity against human SNB19 cells after 48 hrs by sulforhodamine B assay; conditions: SNB-19, 48 h
Procedure, shortened: (§1)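 NCI 60-cell-line panel; cells grown in RPMI 1640 with 5% FBS and 2 mM L-glutamine, plated at 5000–40,000 cells/well and preincubated 24 h at 37 °C, 5% CO2. Compounds came from DMSO stocks diluted in medium with gentamicin and were tested at five final concentrations, 10^-4 to 10^-8 M, for 48 h. Cells were fixed with TCA, stained with SRB and read at 515 nm. GI50, TGI and LC50 were derived as log molar values.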

[2] = tested on: MDA-MB-435; assay: Anticancer activity against human MDA-MB-435 cells after 48 hrs by sulforhodamine B assay; conditions: MDA-MB-435, 48 h
Procedure, shortened: (§2)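 NCI 60-cell-line screen. Cells grown in RPMI 1640 with 5% FBS and 2 mM L-glutamine, plated at 5000–40,000 cells/well, and preincubated 24 h at 37 °C under 5% CO2. Compounds were taken from DMSO stocks and tested at five final concentrations, 10^-4 to 10^-8 M, for 48 h. Cells were TCA-fixed, stained with 0.4% SRB, and read at 515 nm. GI50, TGI and LC50 were derived as log molar values.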

[3] = tested on: UO-31; assay: Anticancer activity against human UO31 cells after 48 hrs by sulforhodamine B assay; conditions: UO-31, 48 h; procedure, shortened: as §1
[4] = tested on: U-251; assay: Anticancer activity against human U251 cells after 48 hrs by sulforhodamine B assay; conditions: U-251, 48 h; procedure, shortened: as §1
[5] = tested on: HCT-116; assay: Anticancer activity against human HCT116 cells after 48 hrs by sulforhodamine B assay; conditions: HCT-116, 48 h; procedure, shortened: as §2
[6] = tested on: UACC-62; assay: Anticancer activity against human UACC62 cells after 48 hrs by sulforhodamine B assay; conditions: UACC-62, 48 h; procedure, shortened: as §1
[7] = tested on: IGROV-1; assay: Anticancer activity against human IGROV1 cells after 48 hrs by sulforhodamine B assay; conditions: IGROV-1, 48 h; procedure, shortened: as §2
[8] = tested on: PC-3; assay: Anticancer activity against human PC3 cells after 48 hrs by sulforhodamine B assay; conditions: PC-3, 48 h; procedure, shortened: as §2
[9] = tested on: OVCAR-8; assay: Anticancer activity against human OVCAR8 cells after 48 hrs by sulforhodamine B assay; conditions: OVCAR-8, 48 h; procedure, shortened: as §2
[10] = tested on: SK-MEL-2; assay: Anticancer activity against human SK-MEL-2 cells after 48 hrs by sulforhodamine B assay; conditions: SK-MEL-2, 48 h; procedure, shortened: as §2
[11] = tested on: A549; assay: Anticancer activity against human A549 cells after 48 hrs by sulforhodamine B assay; conditions: A549, 48 h; procedure, shortened: as §2
[12] = tested on: SK-MEL-28; assay: Anticancer activity against human SK-MEL-28 cells after 48 hrs by sulforhodamine B assay; conditions: SK-MEL-28, 48 h; procedure, shortened: as §2
[13] = tested on: HT-29; assay: Anticancer activity against human HT-29 cells after 48 hrs by sulforhodamine B assay; conditions: HT-29, 48 h; procedure, shortened: as §2
[14] = tested on: HCC 2998; assay: Anticancer activity against human HCC2998 cells after 48 hrs by sulforhodamine B assay; conditions: HCC 2998, 48 h; procedure, shortened: as §2
[15] = Anticancer activity against human Hs 578T cells after 48 hrs by sulforhodamine B assay; procedure, shortened: as §2
[16] = tested on: SR; assay: Anticancer activity against human SR cells after 48 hrs by sulforhodamine B assay; procedure, shortened: as §1
[17] = tested on: SK-OV-3; assay: Anticancer activity against human SKOV3 cells after 48 hrs by sulforhodamine B assay; conditions: SK-OV-3, 48 h; procedure, shortened: as §2
[18] = tested on: NCI-H522; assay: Anticancer activity against human NCI-H522 cells after 48 hrs by sulforhodamine B assay; conditions: NCI-H522, 48 h; procedure, shortened: as §2
[19] = tested on: SF-295; assay: Anticancer activity against human SF295 cells after 48 hrs by sulforhodamine B assay; conditions: SF-295, 48 h; procedure, shortened: as §2
[20] = tested on: NCI-H226; assay: Anticancer activity against human NCI-H226 cells after 48 hrs by sulforhodamine B assay; conditions: NCI-H226, 48 h; procedure, shortened: as §2
[21] = tested on: HCT-15; assay: Anticancer activity against human HCT15 cells after 48 hrs by sulforhodamine B assay; conditions: HCT-15, 48 h; procedure, shortened: as §2
[22] = tested on: MCF7; assay: Anticancer activity against human MCF7 cells after 48 hrs by sulforhodamine B assay; conditions: MCF7, 48 h; procedure, shortened: as §2
[23] = tested on: M14; assay: Anticancer activity against human M14 cells after 48 hrs by sulforhodamine B assay; conditions: M14, 48 h; procedure, shortened: as §2
[24] = tested on: HOP-92; assay: Anticancer activity against human HOP92 cells after 48 hrs by sulforhodamine B assay; conditions: HOP-92, 48 h; procedure, shortened: as §2
[25] = tested on: A498; assay: Anticancer activity against human A498 cells after 48 hrs by sulforhodamine B assay; conditions: A498, 48 h; procedure, shortened: as §2
[26] = tested on: DU-145; assay: Anticancer activity against human DU145 cells after 48 hrs by sulforhodamine B assay; conditions: DU-145, 48 h; procedure, shortened: as §2
[27] = tested on: BT-549; assay: Anticancer activity against human BT549 cells after 48 hrs by sulforhodamine B assay; conditions: BT-549, 48 h; procedure, shortened: as §2
[28] = tested on: 786-0; assay: Anticancer activity against human 786-0 cells after 48 hrs by sulforhodamine B assay; conditions: 786-0, 48 h; procedure, shortened: as §2
[29] = tested on: Malme-3M; assay: Anticancer activity against human MALME-3M cells after 48 hrs by sulforhodamine B assay; procedure, shortened: as §2
[30] = tested on: RXF 393; assay: Anticancer activity against human RXF393 cells after 48 hrs by sulforhodamine B assay; conditions: RXF 393, 48 h; procedure, shortened: as §2
[31] = tested on: OVCAR-5; assay: Anticancer activity against human OVCAR5 cells after 48 hrs by sulforhodamine B assay; conditions: OVCAR-5, 48 h; procedure, shortened: as §2
[32] = tested on: SNB-75; assay: Anticancer activity against human SNB75 cells after 48 hrs by sulforhodamine B assay; conditions: SNB-75, 48 h; procedure, shortened: as §1
[33] = tested on: OVCAR-3; assay: Anticancer activity against human OVCAR-3 cells after 48 hrs by sulforhodamine B assay; conditions: OVCAR-3, 48 h; procedure, shortened: as §2
[34] = tested on: CAKI-1; assay: Anticancer activity against human Caki1 cells after 48 hrs by sulforhodamine B assay; conditions: CAKI-1, 48 h; procedure, shortened: as §2
[35] = tested on: SN12C; assay: Anticancer activity against human SN12C cells after 48 hrs by sulforhodamine B assay; procedure, shortened: as §1
[36] = tested on: MDA-N; assay: Anticancer activity against human MDA-N cells after 48 hrs by sulforhodamine B assay; procedure, shortened: as §2
[37] = tested on: OVCAR-4; assay: Anticancer activity against human OVCAR4 cells after 48 hrs by sulforhodamine B assay; conditions: OVCAR-4, 48 h; procedure, shortened: as §2
[38] = tested on: SK-MEL-5; assay: Anticancer activity against human SK-MEL-5 cells after 48 hrs by sulforhodamine B assay; conditions: SK-MEL-5, 48 h; procedure, shortened: as §2
[39] = tested on: LOX IMVI; assay: Anticancer activity against human LOXIMVI cells after 48 hrs by sulforhodamine B assay; procedure, shortened: as §2
[40] = tested on: NCI/ADR-RES; assay: Anticancer activity against human NCI/ADR-RES cells after 48 hrs by sulforhodamine B assay; procedure, shortened: as §2
[41] = tested on: ACHN; assay: Anticancer activity against human ACHN cells after 48 hrs by sulforhodamine B assay; procedure, shortened: as §2
[42] = tested on: CCRF-CEM; assay: Anticancer activity against human CCRF-CEM cells after 48 hrs by sulforhodamine B assay; procedure, shortened: as §2
[43] = tested on: EKVX; assay: Anticancer activity against human EKVX cells after 48 hrs by sulforhodamine B assay; procedure, shortened: as §2
[44] = tested on: SF-539; assay: Anticancer activity against human SF539 cells after 48 hrs by sulforhodamine B assay; conditions: SF-539, 48 h; procedure, shortened: as §2
[45] = tested on: UACC-257; assay: Anticancer activity against human UACC257 cells after 48 hrs by sulforhodamine B assay; conditions: UACC-257, 48 h; procedure, shortened: as §1

SMILES: O=C(Nc1nc2ccccc2s1)NC(C(F)(F)F)C(F)(F)F
GI50 [1]: 35.5 µM
GI50 [2]: 31.6 µM
GI50 [3]: 3.24 µM
GI50 [4]: 24.5 µM
GI50 [5]: 16.6 µM
GI50 [6]: 24.5 µM
GI50 [7]: 38 µM
GI50 [8]: 25.1 µM
GI50 [9]: 33.9 µM
GI50 [10]: 22.9 µM
GI50 [11]: 26.9 µM
GI50 [12]: 35.5 µM
GI50 [13]: 19.5 µM
GI50 [14]: 20 µM
GI50 [15]: 26.9 µM
GI50 [16]: 25.7 µM
GI50 [17]: 30.9 µM
GI50 [18]: 14.1 µM
GI50 [19]: 23.4 µM
GI50 [20]: 25.7 µM
GI50 [21]: 25.7 µM
GI50 [22]: 28.2 µM
GI50 [23]: 19.1 µM
GI50 [24]: 33.9 µM
GI50 [25]: 20 µM
GI50 [26]: 30.2 µM
GI50 [27]: 28.2 µM
GI50 [28]: 28.8 µM
GI50 [29]: 20.4 µM
GI50 [30]: 28.2 µM
GI50 [31]: 27.5 µM
GI50 [32]: 17 µM
GI50 [33]: 18.2 µM
GI50 [34]: 28.8 µM
GI50 [35]: 14.1 µM
GI50 [36]: 23.4 µM
GI50 [37]: 28.8 µM
GI50 [38]: 15.5 µM
GI50 [39]: 22.9 µM
GI50 [40]: 27.5 µM
GI50 [41]: 28.2 µM
GI50 [42]: 33.1 µM
GI50 [43]: 20.9 µM
GI50 [44]: 26.9 µM
GI50 [45]: 20.4 µM

GI50 [2]: 61.7 µM
GI50 [4]: 40.7 µM
GI50 [5]: 46.8 µM
GI50 [8]: 0.0794 µM
GI50 [9]: 53.7 µM
GI50 [10]: 20 µM
GI50 [11]: 44.7 µM
GI50 [12]: 72.4 µM
GI50 [13]: 41.7 µM
GI50 [14]: 74.1 µM
GI50 [17]: > 100 µM
GI50 [18]: 38 µM
GI50 [20]: 70.8 µM
GI50 [21]: 53.7 µM
GI50 [22]: 42.7 µM
GI50 [26]: 69.2 µM
GI50 [27]: 40.7 µM
GI50 [28]: > 100 µM
GI50 [31]: > 100 µM
GI50 [33]: 61.7 µM
GI50 [37]: 83.2 µM
GI50 [38]: 33.9 µM
GI50 [41]: 61.7 µM
GI50 [42]: 19.5 µM
SMILES: CCC(NC(=O)Nc1nccs1)(C(F)(F)F)C(F)(F)F
GI50 [1]: > 100 µM
GI50 [3]: 95.5 µM
GI50 [6]: 40.7 µM
GI50 [7]: > 100 µM
GI50 [15]: 52.5 µM
GI50 [16]: 30.2 µM
GI50 [19]: 52.5 µM
GI50 [23]: 38 µM
GI50 [24]: 60.3 µM
GI50 [25]: 46.8 µM
GI50 [29]: 58.9 µM
GI50 [30]: 83.2 µM
GI50 [32]: 19.5 µM
GI50 [34]: 83.2 µM
GI50 [35]: 55 µM
GI50 [36]: 60.3 µM
GI50 [39]: 72.4 µM
GI50 [40]: 29.5 µM
GI50 [43]: 35.5 µM
GI50 [44]: > 100 µM
GI50 [45]: 32.4 µM
